Source: PubChem (The Scripps Research Institute Molecular Screening Center)
Most compounds without a hit are left out; they make up all but 2.4% or so of the library.
sPLA2-III inh: Inhibits HGIII-sPLA2 liposome hydrolysis, primary screen; Q9NZ20; QFRET BODIPY PC-A2 liposome hydrolysis, fluorescence; inhibition, % at 12.2 µM; 0.56% of 370,000 active;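 active means inhibition above mean plus 3 SD of compounds lying within the high and low control bounds, cut at about 19% in these data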
Target sequence (Q9NZ20 whole entry, looked up): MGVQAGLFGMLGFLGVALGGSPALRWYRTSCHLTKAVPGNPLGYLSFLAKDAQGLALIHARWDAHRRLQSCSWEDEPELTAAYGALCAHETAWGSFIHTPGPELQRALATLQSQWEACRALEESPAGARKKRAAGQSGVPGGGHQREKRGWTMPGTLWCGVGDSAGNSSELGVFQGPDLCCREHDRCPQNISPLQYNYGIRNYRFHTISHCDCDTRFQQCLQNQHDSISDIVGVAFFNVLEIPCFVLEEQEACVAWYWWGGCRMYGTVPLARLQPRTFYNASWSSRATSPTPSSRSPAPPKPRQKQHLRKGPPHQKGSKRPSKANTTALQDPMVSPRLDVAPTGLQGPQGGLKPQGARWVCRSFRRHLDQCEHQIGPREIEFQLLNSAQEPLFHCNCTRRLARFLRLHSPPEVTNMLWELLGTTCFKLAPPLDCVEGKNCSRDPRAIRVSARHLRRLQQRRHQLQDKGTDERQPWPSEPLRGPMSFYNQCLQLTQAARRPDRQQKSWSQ
VIM-2 inhibitor: blocks Pseudomonas aeruginosa VIM-2 metallo-beta-lactamase; AID 1527; 0.89% of 290,000 active; inhibition, % at 5.6 µM; purified VIM-2, nitrocefin hydrolysis, epi-absorbance fluorescence;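 active means inhibition above the mean of all tested compounds plus 3 SD, cutoff set per screening run, cut at about 7.5% in these data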;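 further: red hydrolysis product quenches plate fluorescence so inhibitors raise well fluorescence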
M18AAP inhibitor: blocks P. falciparum M18 aspartyl aminopeptidase; 1.2% of 290,000 active; recombinant PfM18AAP, H-Glu-NHMec fluorogenic cleavage; inhibition, % at 7.35 µM;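 active means inhibition above the campaign mean inhibition over all tested compounds plus 3 SD, cut at about 28% in these data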
IMP-1 inhibitor: inhibitors of Pseudomonas aeruginosa IMP-1 metallo-beta-lactamase. purified IMP-1, nitrocefin hydrolysis, epi-absorbance fluorescence. inhibition, % at 5.6 µM. 0.45% of 290,000 active. AID 1556;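 active means inhibition above the mean plus 3 SD of all compounds in the same screening run, cut at about 4.5% in these data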
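System: purified IMP-1; amount: IMP-1 0.2 nM before substrate addition; compound: single dose, 5.6 µM; times: 25 °C, 15 min preincubation, 25 min reaction; signal: Epi-absorbance via hydrolysed-nitrocefin quenching of white-plate fluorescence, 480/530 nm, EDTA stop; benchmarks: DMSO with and without IMP-1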
Hits are given with their value; - = inactive; . = no result given.

SMILES | sPLA2-III inh | VIM-2 inhibitor | M18AAP inhibitor | IMP-1 inhibitor
COc1ccc2c(c1)c(/C=C/c1cc[n+](C)cc1)cn2C | - | 9.7 | - | -
CN(C)S(=O)(=O)c1ccc(NC(=O)/C=C/c2ccccc2Cl)cc1 | - | - | - | -
O=S(=O)(c1ccc2c(c1)OCCO2)N1CCC(n2nnc3cc(C(F)(F)F)ccc32)CC1 | - | - | - | 6.9
CNS(=O)(=O)c1ccc(CNC[C@H]2O[C@@H](n3cnc4c(=O)[nH]c(N)nc43)[C@H](O)[C@@H]2O)cc1 | - | . | . | .
COC(=O)[C@@]1(C(C)C)N=C(c2cc(OC)c(OC)c(OC)c2)[C@]2(O1)C(=O)N(Cc1cn(-c3ccccc3)nn1)c1cccc(Cl)c12 | - | . | . | .
O=C(COc1cccnc1[N+](=O)[O-])c1ccc(Cl)s1 | - | - | 32 | -
Oc1c(Br)cc(C=Nc2ccc3nc(-c4ccccc4)[nH]c3c2)c(O)c1Br | - | - | 29 | -
COc1cccc(CNc2cccc3cccnc23)c1O | - | - | 31 | -
CC(C)Oc1ccc(S(=O)(=O)N2CCCCCC2)c2ccccc12 | - | . | . | .
CC(C)NC(=O)N(C)C[C@@H]1OCc2cnnn2CCCC(=O)N([C@@H](C)CO)C[C@H]1C | - | . | . | .
Cc1c(C)c2c(OCC(=O)NCc3cccnc3)cc3c(c2oc1=O)CCC(C)(C)O3 | - | 8.8 | - | -
CCCn1c(SCC(=O)N2c3ccccc3CC2C)n[nH]c1=O (stereo not given) | - | . | . | .
Cc1nc2cc3ccccc3cc2s1 | - | . | . | .
CN(/N=C/c1cc(Br)cc(Br)c1O)c1ccccc1 | - | - | - | 8.3
Cn1nnnc1SCc1cccc(CSc2nnnn2C)n1 | - | - | - | 5.3
Clc1ccc(-c2nc3ccncc3[nH]2)cc1 | - | - | 29 | -
CCc1cc(=O)oc2cc(C)cc(OCC(=O)NCc3cccnc3)c12 | - | - | - | -
Cc1cccn2c(=O)c3cc(C(=O)N4CCOCC4)n(C)c3nc12 | - | 8.2 | - | -
CCn1c(N2CCN(S(=O)(=O)c3ccccc3C(F)(F)F)CC2)nc2ccccc21 | - | - | - | 7.2
CCCc1nnc(N2C(=O)c3cccc4cccc(c34)C2=O)s1 | - | 8.7 | - | -
O=C(NNc1cc(Cl)ccc1Cl)c1c(F)cccc1Cl | - | - | - | -
CC(C)N1C(=O)CC(Nc2cccc3cccc(N)c23)C1=O (stereo not given) | - | - | - | 12.4
CCN(CC)CCNC(=O)CSc1c2c(nc3cc(Cl)ccc13)CCCC2 | - | 8.4 | - | -
CC(C)=NNc1nc(-c2ccccc2)cs1 | - | - | - | -
O=C(O)C1=C(C(=O)N2CCN(C(=O)c3ccco3)CC2)CCCC1 | - | - | - | 12
SMILES | sPLA2-III inh | VIM-2 inhibitor | M18AAP inhibitor | IMP-1 inhibitor
S=c1[nH]nc(-c2ccccc2)n1/N=C/c1ccc(Cl)cc1 | - | - | - | -
CCOc1ccc(N/C(=C(/C(Cl)=C(Cl)Cl)[N+](=O)[O-])n2cncn2)cc1 | . | - | 78 | -
C=CCN(c1ccccc1)S(=O)(=O)c1cccc(C(=O)NCc2ccco2)c1 | - | . | . | .
COC(Cn1c(-c2cccc(S(=O)(=O)N(C)C)c2)n[nH]c1=S)OC | - | - | 30.9 | -
Cn1c2ccccc2c(=O)c2c(=O)n(Cc3cccc4ccccc34)cnc21 | - | . | . | .
N=c1c(C(=O)NCC2CCCO2)cc2c(=O)n3ccccc3nc2n1Cc1cccnc1 (stereo not given) | - | 8.0 | - | -
COc1cc2c(cc1OC)C(=O)N1[C@H]3c4ccccc4OC[C@@H]3[C@H](c3ccccc3)[C@]1(C)C(=O)N2 | - | . | . | .
O=C(Nc1cccc(Cl)c1)c1cccc(N2C(=O)C3CC=CCC3C2=O)c1 (stereo not given) | - | - | - | 18
Cn1c(NCc2cccnc2)nc2cc(-c3cccc(C(=O)NCCO)c3)sc2c1=O | - | . | . | .
Oc1c(Br)cc(Br)cc1CNc1cccc2cccnc12 | - | - | 33 | 16
Cc1nc(N(C)C)c2sc(=S)n(-c3ccccc3)c2n1 | - | - | - | -
Cc1nc2c(sc(=S)n2Cc2ccco2)c(=O)n1CC(=O)Nc1ccccc1F | - | - | - | 6.0
C=CCNCc1ccc(OC)cc1OC | - | . | . | .
COc1ccccc1/C=C/C=C1\Oc2c(ccc(O)c2CN(C)C)C1=O | - | - | - | 9.1
CC(C(=O)O)N1C(=O)C2C3CC(C2C1=O)C1C(c2ccccc2)c2sc(=O)[nH]c2SC31 (stereo not given) | - | - | - | 6.5
CCCCCCN1C=C/C(=C\C=C(C#N)C#N)c2ccccc21 | - | - | - | -
Cc1cccc(-c2cccc3c4c([nH]c23)[C@@H]2C[C@H](N(C)C(=O)Nc3ccccc3C)[C@H]([C@H](C)O)C(=O)N2CC4)c1 | - | . | . | .
Oc1ccc(Cl)cc1CNc1cccc2cccnc12 | - | - | 31 | -
CCC[C@H]1[C@@H](OC(=O)N2CCOCC2)CC[C@@]23CCCN2C(=O)CCC[C@@H]13 | - | . | . | .
CCCN1CCN(CCCNC(=O)c2ccc3c(Cl)c4c(nc3c2)CCCC4)CC1 | - | 8.4 | - | -
O=C(CSc1nnc(-c2ccc(O)cc2)n1Cc1ccco1)c1cccs1 | - | - | - | -
COCCN1C[C@@H](CO)O[C@@H](n2cnc3c(NC(C)C)ncnc32)C1 | - | . | . | .
CC(Oc1cc2oc(=O)c3c(c2cc1Cl)CCC3)C(=O)NCc1cccnc1 (stereo not given) | - | 11 | - | -
CCOC(=O)C1=CN(Cc2cccc(-c3ccc(F)cc3)c2)S(=O)(=O)N(C)C1C (stereo not given) | - | . | . | .
Cc1ccc(C(=O)NC(=S)NNC(=O)c2ccccc2[N+](=O)[O-])cc1 | - | - | - | -
CCOc1ccc(Oc2c(Cl)c(Br)nn(Cc3cccc4ccccc34)c2=O)cc1 | - | . | . | .
CC1=CC(C)(C)NC(=S)N1C(C)c1ccccc1 (stereo not given) | - | - | - | -
